Among the data in ChEMBL document CHEMBL1122936, “Facile synthesis of platelet-activating factor and racemic analogues containing unsaturation in the sn-1-alkyl chain” (1985) are Degranulating activity, ED10 and EC50 values, retold here.

What all share (format): functional
Test [1] is filed under the species Homo sapiens. In words: Desensitizing action on human PMN degranulation response, in the presence of FMLP (17 nM) at the dose of 9 nM. A digest of the protocol:
(§1)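 Human neutrophils (>96% PMN, <5 platelets/100 PMN, no erythrocytes) at 2.6×10^6 cells/mL in Hanks' buffer, 37 °C, 20 min. Preincubated 8 min with desensitizing agent in BSA, or BSA alone. Then cytochalasin B 5 μg/mL for 2–4 min, then challenge 5 min with 200 nM 1-O-hexadecyl PAF or 17 nM FMLP. Read-out is net β-glucuronidase release vs BSA-pretreated cells, 14 experiments, unpaired t-test.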

The species entered for test [2] is Homo sapiens. In words: Desensitizing action on human PMN degranulation response, in the presence of PAF (200 nM) at the dose of 9 nM. In short, it runs like this:
as §1

For test [3], the species on record is Homo sapiens. In words: Effective dose for lysozyme release in human PMN was measured. In short, it runs like this: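 Human PMN at 2.6×10^6 cells/mL in Hanks' buffer, 37 °C, 20 min. Cytochalasin B 5 μg/mL for 2–4 min, then racemic analogue challenge 5 min, on ice, spun 200g at 4 °C. Net lysozyme release = % of total minus unstimulated release. ED10 extrapolated for 10% net release from curves averaged over ≥5 dose-response experiments.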

The species entered for test [4] is Oryctolagus cuniculus. In words: Effective dose for [14C]5-HT release in prelabeled rabbit platelets was measured. The conditions noted are these: read-out: ED50 (the source's name). In short, it runs like this:
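Rabbit platelet-rich plasma labeled with [14C]serotonin 1.0 μCi/mL, 37 °C, 15 min. Washed twice, then 5×10^7 platelets/0.2 mL in citrate-free Tyrode's (pH 7.3) with 1 mM Ca2+, 37 °C, 20 min. Challenged 1 min, stopped with formalin on ice, supernatant label counted as % of total cellular label. ED50 extrapolated for 50% release from curves averaged over ≥5 dose-response experiments.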

The species named for test [5] is Homo sapiens. In words: Desensitizing action on human PMN degranulation response, in the presence of FMLP (17 nM) at the dose of 10 nM. In short, it runs like this: as §1
The species named for test [6] is Homo sapiens. In words: Desensitizing action on human PMN degranulation response, in the presence of PAF (200 nM) at the dose of 10 nM. A digest of the protocol: as §1
Test [7] is filed under the species Homo sapiens. In words: Desensitizing action on human PMN degranulation response, in the presence of FMLP (17 nM) at the dose of 8 nM. In short, it runs like this:
(§2)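 Human neutrophils (>96% PMN, <5 platelets/100 PMN, no erythrocytes) in Hanks' buffer at 2.6×10^6 cells/mL, 37 °C, 20 min; preincubated 8 min with desensitizing agent (in BSA) or BSA alone, then cytochalasin B 5 μg/mL for 2–4 min, challenged 5 min (200 nM PAF or 17 nM FMLP). Supernatant assayed for net β-glucuronidase release, 14 experiments; unpaired t-test versus BSA.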

For test [8], the species on record is Homo sapiens. The test can be described thus: Desensitizing action on human PMN degranulation response, in the presence of PAF (200 nM) at the dose of 8 nM. In short, it runs like this:
as §2

For test [9], the species on record is Homo sapiens. In words: Desensitizing action on human PMN degranulation response, in the presence of FMLP (17 nM) at the dose of 60 nM. A digest of the protocol: as §1
For test [10], the species on record is Homo sapiens. In words: Desensitizing action on human PMN degranulation response, in the presence of PAF (200 nM) at the dose of 60 nM. In short, it runs like this:
as §1

Test [11] is filed under the species Homo sapiens. The test can be described thus: Desensitizing action on human PMN degranulation response, in the presence of FMLP (17 nM) at the dose of 17 nM. A digest of the protocol:
as §1

Test [12] is filed under the species Homo sapiens. The test can be described thus: Desensitizing action on human PMN degranulation response, in the presence of PAF (200 nM) at the dose of 17 nM. A digest of the protocol:
as §1

As for `CCCCC/C=C\C/C=C\CCCCCCCCOCC(COP(=O)([O-])OCC[N+](C)(C)C)OC(C)=O` (configuration not stated), the Degranulating activity in test [1] was 26.3; in [2], 0.1. The compound further gave an ED10 in test [3] of 9 nM. Besides, in test [4], the EC50 came to 0.3 nM.

As for `CCCCCC/C=C\CCCCCCCCOCC(COP(=O)([O-])OCC[N+](C)(C)C)OC(C)=O` (configuration not stated), the Degranulating activity in [5] is given as 29.5; in test [6] it was 1.4. Further, the ED10 in [3] is 10 nM. Besides, the EC50 in test [4] turned out to be 0.5 nM.

Turning to `CCCCCCCCCCCCCCCCOCC(COP(=O)([O-])OCC[N+](C)(C)C)OC(C)=O` (configuration not stated) [PLATELET ACTIVATING FACTOR], the Degranulating activity is listed as 23.6 in [7] and -0.2 in test [8]. Besides, in test [3], the ED10 amounted to 8 nM. The EC50 in test [4] amounted to 0.2 nM.

With `CCCCCCCCCCCCCCCCCCOCC(COP(=O)([O-])OCC[N+](C)(C)C)OC(C)=O` (configuration not stated), the Degranulating activity in test [9] is recorded as 22; in test [10] it was -1.2. In test [3], the ED10 came to 60 nM. Also, the EC50 in test [4] was determined as 0.8 nM.

`CSCC[C@H](NC=O)C(=O)N[C@@H](CC(C)C)C(=O)N[C@@H](Cc1ccccc1)C(=O)O`: the Degranulating activity in test [11] is on record as 6.2; in [12] it was 11.9.

Consider `CCCCCCCC/C=C\CCCCCCCCOCC(COP(=O)([O-])OCC[N+](C)(C)C)OC(C)=O` (configuration not stated), for which the Degranulating activity was determined as 28.2 in test [5] and 0.3 in test [6]. Also, the ED10 in [3] came out at 13 nM. For the same compound, the EC50 in test [4] was determined as 0.4 nM.
